In ChEMBL document CHEMBL1932971, “Synthesis of uriedo and thiouriedo derivatives of peptide conjugated heterocycles - A new class of promising antimicrobials” (2012) one finds zone of inhibition and MIC data, which are given here for 7 compounds.

Converted amounts (≈) assume the structure as drawn. Numbered stars: 1 amine (or outer) side, 2 acyl side, 3 side chain; on linkers, the order of the positions; unused ones are H or OH. Peptide text beside a SMILES is read from it. * marks the point of attachment. Piperazinyl(4-(2,3-Cl2Ph)) = Clc1cccc(N2CCN(*)CC2)c1Cl; Thiocarbamoyl(4-MeOPh) = COc1ccc(NC(=S)*)cc1; X1 = Fc1ccc2c(C3CCN(*)CC3)noc2c1; NH(2-F-phenyl) = Fc1ccccc1N*; CO = O=C([*:1])[*:2]

Format in all cases: functional
Test [1] has as its system Escherichia coli. Nature of the test: Antibacterial activity against Escherichia coli at 30 ug/ml after 24 hrs by agar well diffusion method. The settings on record: read-out: DIZ. A digest of the protocol:
(§1)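 Agar well diffusion. Inocula were grown in nutrient broth at 37 °C for 24 h, then subcultured in nutrient broth at room temperature. Compounds were made as a 1 mg/mL DMSO stock and diluted to 30 µg/mL final. Nutrient agar plates were spread-inoculated and 6 mm wells each got 0.1 mL. Controls were amoxicillin (reference) and DMSO (negative). Incubation was 24 h at 37 °C. Inhibition zone was measured in mm as the mean of three determinations.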

Test [2] deals with Xanthomonas oryzae. Nature of the test: Antibacterial activity against Xanthomonas oryzae at 30 ug/ml after 24 hrs by agar well diffusion method. To be noted: read-out: DIZ.
In test [3] the test system is Klebsiella pneumoniae. In words: Antibacterial activity against Klebsiella pneumoniae at 30 ug/ml after 24 hrs by agar well diffusion method. The settings on record: read-out: DIZ. A digest of the protocol:
as §1

The test system of test [4] is Staphylococcus aureus. Nature of the test: Antibacterial activity against coagulase-positive Staphylococcus aureus at 30 ug/ml after 24 hrs by agar well diffusion method. To be noted: read-out: DIZ. A digest of the protocol: as §1
For test [5], the system named is Escherichia coli. Nature of the test: Antibacterial activity against Escherichia coli after 24 hrs by microdilution method.
Test [6] deals with Xanthomonas oryzae. In words: Antibacterial activity against Xanthomonas oryzae after 24 hrs by microdilution method.
Test [7] has as its system Klebsiella pneumoniae. In words: Antibacterial activity against Klebsiella pneumoniae after 24 hrs by microdilution method.
The test system of test [8] is Staphylococcus aureus. Nature of the test: Antibacterial activity against coagulase-positive Staphylococcus aureus after 24 hrs by microdilution method.
Test [9] has as its system Aspergillus niger. In words: Antifungal activity against Aspergillus niger at 30 ug/ml after 72 hrs by agar well diffusion method. The settings on record: read-out: DIZ. A digest of the protocol:
(§2)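 Fungal well diffusion. Inocula were subcultured in nutrient broth for one day, then spread on solidified medium. Compounds were made as a 1 mg/mL DMSO stock and diluted to 30 µg/mL final. Each 6 mm well got 0.1 mL. Controls were bavistin (reference) and DMSO (negative). Plates stood for 3 days at room temperature. Inhibition zone was measured in mm as the mean of three determinations.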

Test [10] has as its system Aspergillus flavus. Nature of the test: Antifungal activity against Aspergillus flavus at 30 ug/ml after 72 hrs by agar well diffusion method. The settings on record: read-out: DIZ. A digest of the protocol:
as §2

The test system of test [11] is Fusarium oxysporum. In words: Antifungal activity against Fusarium oxysporum at 30 ug/ml after 72 hrs by agar well diffusion method. To be noted: read-out: DIZ. The method, boiled down: as §2
The test system of test [12] is Aspergillus niger. Nature of the test: Antifungal activity against Aspergillus niger after 72 hrs by microdilution method.
For test [13], the system named is Aspergillus flavus. In words: Antifungal activity against Aspergillus flavus after 72 hrs by microdilution method.
The test system of test [14] is Fusarium oxysporum. Nature of the test: Antifungal activity against Fusarium oxysporum after 72 hrs by microdilution method.

In the case of `O=C(CNC(=O)Nc1ccccc1F)N[C@@H](Cc1ccccc1)C(=O)NCC(=O)N[C@@H](Cc1ccccc1)C(=O)N1CCC[C@H]1C(=O)N1CCC(c2noc3cc(F)ccc23)CC1` ({NH(2-F-phenyl)-CO}-GFGFP-X1), the zone of inhibition at 30 µg/mL in the test with Escherichia coli [1] turned out to be 39 mm; in the test on Xanthomonas oryzae [2], 40 mm; in the test with Klebsiella pneumoniae [3] it was 36 mm; in the test on Staphylococcus aureus [4] it was 34 mm; in the test with Aspergillus niger [9], 40 mm; in the test with Aspergillus flavus [10] it was 35 mm. In addition, the zone of inhibition at 30 µg/mL with Fusarium oxysporum [11] amounted to 39 mm. Also, the MIC was determined as 5 µg/mL (≈ 5.79 µM) against Escherichia coli [5]; 5 µg/mL (≈ 5.79 µM) with Xanthomonas oryzae [6]; 3.25 µg/mL (≈ 3.77 µM) with Klebsiella pneumoniae [7]; 4.25 µg/mL (≈ 4.93 µM) in the test on Staphylococcus aureus [8]; 3.25 µg/mL (≈ 3.77 µM) with Aspergillus niger [12]; 4.75 µg/mL (≈ 5.5 µM) with Aspergillus flavus [13]. The compound also gave an MIC against Fusarium oxysporum [14] of 4.25 µg/mL (≈ 4.93 µM).
As for `O=C(CNC(=O)Nc1ccccc1F)N[C@@H](Cc1ccccc1)C(=O)NCC(=O)N[C@@H](Cc1ccccc1)C(=O)N1CCC[C@H]1C(=O)N1CCN(c2cccc(Cl)c2Cl)CC1` ({NH(2-F-phenyl)-CO}-GFGFP-{Piperazinyl(4-(2,3-Cl2Ph))}), the zone of inhibition at 30 µg/mL in the test with Escherichia coli [1] is 37 mm; in the test on Xanthomonas oryzae [2], 38 mm; in the test with Klebsiella pneumoniae [3] it was 35 mm; in the test with Staphylococcus aureus [4] it was 33 mm; with Aspergillus niger [9], 39 mm; in the test on Aspergillus flavus [10], 34 mm. For the same compound, in the test with Fusarium oxysporum [11], the zone of inhibition at 30 µg/mL was 34 mm. In addition, the MIC turned out to be 5.5 µg/mL (≈ 6.29 µM) against Escherichia coli [5]; 5.75 µg/mL (≈ 6.58 µM) in the test with Xanthomonas oryzae [6]; 4 µg/mL (≈ 4.58 µM) with Klebsiella pneumoniae [7]; 5 µg/mL (≈ 5.72 µM) with Staphylococcus aureus [8]; 4 µg/mL (≈ 4.58 µM) with Aspergillus niger [12]; 5.25 µg/mL (≈ 6.01 µM) in the test with Aspergillus flavus [13]. Moreover, the lowest concentration to inhibit growth in the test on Fusarium oxysporum [14] (MIC) was 5 µg/mL (≈ 5.72 µM).
Turning to `O=C(CNC(=O)Nc1ccccc1F)NCC(=O)N[C@@H](Cc1ccccc1)C(=O)N1CCC[C@H]1C(=O)N1CCC(c2noc3cc(F)ccc23)CC1` ({NH(2-F-phenyl)-CO}-GGFP-X1), the zone of inhibition at 30 µg/mL in the test on Escherichia coli [1] turned out to be 31 mm; in the test with Xanthomonas oryzae [2], 29 mm; with Klebsiella pneumoniae [3], 27 mm; in the test on Staphylococcus aureus [4] it was 25 mm; in the test with Aspergillus niger [9], 34 mm; in the test on Aspergillus flavus [10], 29 mm. The zone of inhibition at 30 µg/mL in the test on Fusarium oxysporum [11] was determined as 31 mm. Moreover, the MIC against Escherichia coli [5] was 12 µg/mL (≈ 16.8 µM); with Xanthomonas oryzae [6], 9 µg/mL (≈ 12.6 µM); in the test on Klebsiella pneumoniae [7], 9 µg/mL (≈ 12.6 µM); in the test on Staphylococcus aureus [8], 11 µg/mL (≈ 15.4 µM); in the test with Aspergillus niger [12] it was 9 µg/mL (≈ 12.6 µM); against Aspergillus flavus [13], 13 µg/mL (≈ 18.2 µM). Further, in the test on Fusarium oxysporum [14], the MIC was 14 µg/mL (≈ 19.6 µM).
Regarding `COc1ccc(NC(=S)NCC(=O)NCC(=O)N[C@@H](Cc2ccccc2)C(=O)N2CCC[C@H]2C(=O)N2CCC(c3noc4cc(F)ccc34)CC2)cc1` ({Thiocarbamoyl(4-MeOPh)}-GGFP-X1), the zone of inhibition at 30 µg/mL with Escherichia coli [1] is 24 mm; in the test on Xanthomonas oryzae [2], 22 mm; with Klebsiella pneumoniae [3], 21 mm; in the test with Staphylococcus aureus [4] it was 19 mm; in the test on Aspergillus niger [9] it was 28 mm; with Aspergillus flavus [10], 23 mm. Besides, in the test on Fusarium oxysporum [11], the zone of inhibition at 30 µg/mL was found to be 25 mm.
Take `COc1ccc(NC(=S)NCC(=O)NCC(=O)N[C@@H](Cc2ccccc2)C(=O)N2CCC[C@H]2C(=O)N2CCN(c3cccc(Cl)c3Cl)CC2)cc1` ({Thiocarbamoyl(4-MeOPh)}-GGFP-{Piperazinyl(4-(2,3-Cl2Ph))}): the zone of inhibition at 30 µg/mL stood at 23 mm in the test with Escherichia coli [1]; 21 mm in the test on Xanthomonas oryzae [2]; 20 mm with Klebsiella pneumoniae [3]; 18 mm with Staphylococcus aureus [4]; 29 mm with Aspergillus niger [9]; 22 mm with Aspergillus flavus [10]. The zone of inhibition at 30 µg/mL in the test with Fusarium oxysporum [11] is 24 mm.
As to `CC[C@H](C)[C@H](NC(=O)CNC(=O)CNC(=S)Nc1ccc(OC)cc1)C(=O)N1CCC[C@H]1C(=O)N1CCC(c2noc3cc(F)ccc23)CC1` ({Thiocarbamoyl(4-MeOPh)}-GGIP-X1), the zone of inhibition at 30 µg/mL was determined as 24 mm with Escherichia coli [1]; 20 mm with Xanthomonas oryzae [2]; 14 mm in the test with Klebsiella pneumoniae [3]; 16 mm in the test on Staphylococcus aureus [4]; 26 mm in the test with Aspergillus niger [9]; 22 mm in the test on Aspergillus flavus [10]. Further, in the test with Fusarium oxysporum [11], the zone of inhibition at 30 µg/mL stood at 24 mm.
On to `CC[C@H](C)[C@H](NC(=O)CNC(=O)CNC(=S)Nc1ccc(OC)cc1)C(=O)N1CCC[C@H]1C(=O)N1CCN(c2cccc(Cl)c2Cl)CC1` ({Thiocarbamoyl(4-MeOPh)}-GGIP-{Piperazinyl(4-(2,3-Cl2Ph))}), for which the zone of inhibition at 30 µg/mL with Escherichia coli [1] was 23 mm; in the test with Xanthomonas oryzae [2], 19 mm; with Klebsiella pneumoniae [3] it was 13 mm; in the test on Staphylococcus aureus [4], 18 mm; in the test with Aspergillus niger [9], 25 mm; in the test on Aspergillus flavus [10], 21 mm. Moreover, the zone of inhibition at 30 µg/mL in the test on Fusarium oxysporum [11] came to 23 mm.
